Test results taken from article PMC5563258 (Journal of medicinal chemistry, 2017).

Tests used:
D3R [1] = target: T1, D3R (Homo sapiens, UniProt P35462); experiment: β-arrestin recruitment assay; type: cell-based; conditions: Figure 2
Procedure, shortened: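 HEK293T cells were transiently transfected (polyethylenimine) with D3R–Rluc8 (C-terminal), mVenus–β-arrestin 2 (N-terminal) and GRK2, and assayed ~48 h later. Cells in PBS + 5 mM glucose got coelenterazine H (5 µM) for 8 min, then test compound (final 10 pM–100 µM). BRET1 (510–540/485 nm) was read at 30 min, normalized to vehicle (0%) and dopamine (100%), and fitted sigmoidally.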

[2] = dogs; cited from earlier work
D3R [3] = target: T1, D3R; conditions: BRET assay; cited from earlier work
D3R [4] = target: T1, D3R; experiment: Go BRET activation assay; type: cell-based; conditions: for Functional efficacy class: Go BRET activation assay, Figure 1

T1 sequence (P35462 whole entry): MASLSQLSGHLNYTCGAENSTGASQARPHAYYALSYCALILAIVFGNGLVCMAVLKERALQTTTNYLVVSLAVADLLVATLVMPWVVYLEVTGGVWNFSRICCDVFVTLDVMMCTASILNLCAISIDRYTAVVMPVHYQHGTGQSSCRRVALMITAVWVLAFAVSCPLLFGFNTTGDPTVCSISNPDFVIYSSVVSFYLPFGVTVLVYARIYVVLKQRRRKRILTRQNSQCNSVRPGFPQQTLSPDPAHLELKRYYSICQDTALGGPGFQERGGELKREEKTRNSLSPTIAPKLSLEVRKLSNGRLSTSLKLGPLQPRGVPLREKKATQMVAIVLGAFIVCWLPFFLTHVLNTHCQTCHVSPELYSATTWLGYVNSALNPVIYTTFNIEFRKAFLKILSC

Structure (SMILES)	Functional efficacy class (D3R [1])	Functional efficacy class (D3R [4])	also measured
O=C(NCC[C@@H](O)CN1CCN(c2cccc(Cl)c2Cl)CC1)c1cnc2ccccc2c1 [(R)-4, (R)-N-(4-(4-(2,3-Dichlorophenyl)piperazin-1-yl)-3-hydroxybutyl)quinoline-3-carboxamide]	antagonists	–	–
Cc1ncoc1-c1nnc(SCCCN2CC3CC3(c3ccc(C(F)(F)F)cc3F)C2)n1C (centres unmarked) [GSK598,809, 1-(2-fluoro-4-trifluoromethyl-phenyl)-3-{3-[4-methyl-5-(4-methyl-oxazol-5-yl)-4H-[1,2,4]triazol-3-ylsulfanyl]-propyl}-3-aza-bicyclo[3.1.0]hexane]	–	–	Effect on cocaine-mediated increases in blood pressure and heart rate [2]: potentiate cocaine-mediated increases in blood pressure and heart rate
Clc1cccc(N2CCNCC2)c1Cl [2,3-diCl-phenylpiperazine, 1-(2,3-dichlorophenyl)piperazine]	–	–	Emax (% of dopamine efficacy) (D3R [3]): 57.3%
O=C(NCC[C@H](O)CN1CCN(c2cccc(Cl)c2Cl)CC1)c1cc2ccccc2[nH]1 [(S)-9]	partial agonists	partial agonists	–
O=C(NCC[C@H](O)CN1CCN(c2cccc(Cl)c2Cl)CC1)c1cnc2ccccc2c1 [(S)-4, (S)-N-(4-(4-(2,3-Dichlorophenyl)piperazin-1-yl)-3-hydroxybutyl)quinoline-3-carboxamide]	partial agonists	partial agonists	–
O=C(NCCCCN1CCN(c2cccc(Cl)c2Cl)CC1)c1cc2ccccc2[nH]1 [Compound 10]	–	–	Emax (D3R [4]; HEK-293T, read-out: Emax (% of dopamine efficacy)): 16%
O=C(NCC[C@@H](O)CN1CCN(c2cccc(Cl)c2Cl)CC1)c1cc2ccccc2[nH]1 [(R)-9]	antagonists	–	–
CC[C@H](O)CN1CCN(c2cccc(Cl)c2Cl)CC1 [(S)-6, (S)-1-(4-(2,3-Dichlorophenyl)piperazin-1-yl)butan-2-ol]	partial agonists	partial agonists	–
